Test results reported in ChEMBL document CHEMBL1123109, “Alkyl esters of 3-adenin-9-yl-2-hydroxypropanoic acid: a new class of broad-spectrum antiviral agents” (1985).
≈ marks a conversion by molar mass, not a printed value.

Assays:
Assay type in all cases: functional
[1] = tested on: Vesicular stomatitis virus; assay: Inhibition of Vesicular stomatitis virus induced cytopathicity in T-21 cells.
Procedure, shortened: (§1)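 Vesicular stomatitis virus was inoculated at 100 CCID50 (100× the dose infecting 50% of cells) in each cell type: human embryonic skin-muscle fibroblasts, LR-strain trisomy-21 fibroblasts, HEp-2, CV-1, BS-C-1, Balb/3T3, RK13, human kidney, HeLa and Vero. CPE was read at 1–2 days in every cell type, once complete in untreated infected controls. The MIC is the concentration giving a 50% reduction in cytopathogenicity.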

[2] = tested on: Vesicular stomatitis virus; assay: Inhibition of Vesicular stomatitis virus induced cytopathicity in HEp-2 cells.; procedure, shortened: as §1
[3] = tested on: Vero; assay: Cytotoxic concentration against Vero cells.; conditions: Chlorocebus sabaeus
Procedure, shortened: (§2)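 Uninfected cells were incubated with compound for the same duration as the matching antiviral assay. The minimum cytotoxic concentration is the lowest one causing a microscopically detectable change in normal cell morphology.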

[4] = tested on: Human alphaherpesvirus 1; assay: Inhibition of HSV-1 induced cytopathicity in PRK cells.
[5] = tested on: Vesicular stomatitis virus; assay: Inhibition of Vesicular stomatitis virus induced cytopathicity in PRK cells.
[6] = tested on: Vesicular stomatitis virus; assay: Inhibition of Vesicular stomatitis virus induced cytopathicity in CV-1 cells.; procedure, shortened: as §1
[7] = tested on: Vesicular stomatitis virus; assay: Inhibition of Vesicular stomatitis virus induced cytopathicity in E6SM cells.; procedure, shortened: as §1
[8] = tested on: Poliovirus 1; assay: Inhibition of polio virus 1 induced cytopathicity in HeLa cells.; conditions: Enterovirus C
[9] = tested on: Measles morbillivirus; assay: Inhibition of Measles virus induced cytopathicity in vero cells.
[10] = tested on: Mammalian orthoreovirus 1; assay: Inhibition of Reo virus-1 induced cytopathicity in vero cells.
[11] = tested on: Human respirovirus 3; assay: Inhibition of parainfluenza virus-3 induced cytopathicity in vero cells.
[12] = tested on: PRK; assay: Cytotoxic concentration against PRK cells.; conditions: Oryctolagus cuniculus; procedure, shortened: as §2
[13] = tested on: Coxsackievirus B4; assay: Inhibition of Coxsackie B4 virus induced cytopathicity in HeLa cells.; conditions: Enterovirus B
[14] = tested on: Vesicular stomatitis virus; assay: Inhibition of Vesicular stomatitis virus induced cytopathicity in Vero cells.; procedure, shortened: as §1
[15] = tested on: Vesicular stomatitis virus; assay: Inhibition of Vesicular stomatitis virus induced cytopathicity in RK13 cells.; procedure, shortened: as §1
[16] = tested on: Vesicular stomatitis virus; assay: Inhibition of Vesicular stomatitis virus induced cytopathicity in BS-C-1 cells.; procedure, shortened: as §1
[17] = tested on: HeLa; assay: Cytotoxic concentration against HeLa cells.; conditions: Homo sapiens; procedure, shortened: as §2
[18] = tested on: HK; assay: Minimum inhibitory concentration which is required to reduce virus-induced cytopathogenicity by 50% against Vesicular stomatitis virus in human kidney,; procedure, shortened: as §1
[19] = species: Oryctolagus cuniculus; assay: Inhibitory effects on DNA, RNA, and Protein synthesis in rabbit kidney cells was evaluated for incorporation of [4,5-3H]leucine; conditions: read-out: ID50 (the source's name)
[20] = tested on: Vesicular stomatitis virus; assay: Inhibition of Vesicular stomatitis virus induced cytopathicity in HeLa cells.; procedure, shortened: as §1
[21] = tested on: Vaccinia virus; assay: Inhibition of Vaccinia virus induced cytopathicity in PRK cells.; conditions: Orthopoxvirus vaccinia
[22] = species: Oryctolagus cuniculus; assay: Inhibitory effects on DNA, RNA, and Protein synthesis in rabbit kidney cells was evaluated for incorporation of [methyl-3H]dThd]; conditions: read-out: ID50 (the source's name)
[23] = tested on: Sindbis virus; assay: Inhibition of Sindbis virus induced cytopathicity in vero cells.
[24] = tested on: Vesicular stomatitis virus; assay: Inhibition of Vesicular stomatitis virus induced cytopathicity in BALB/3T3 cells.; conditions: in Mus musculus; procedure, shortened: as §1
[25] = species: Oryctolagus cuniculus; assay: Inhibitory effects on DNA, RNA, and Protein synthesis in rabbit kidney cells was evaluated for incorporation of [5-3H]-Urd; conditions: read-out: ID50 (the source's name)
[26] = tested on: HK; assay: Minimum inhibitory concentration which is required to reduce virus-induced cytopathogenicity by 50% against Vesicular stomatitis virus in human kidney (HK) cells; procedure, shortened: as §1
[27] = tested on: HK; assay: Minimum inhibitory concentration which is required to reduce virus-induced cytopathogenicity by 50% against Vesicular stomatitis virus in human kidney; procedure, shortened: as §1

Compound	MIC [1]	MIC [2]	MCC [3]	MIC [4]	MIC [5]	MIC [7]	MIC [8]	MIC [9]	MIC [10]	MIC [11]	MCC [12]	MIC [13]	MIC [14]	MIC [15]	MIC [16]	MCC [17]	MIC [20]	MIC [21]	MIC [23]	MIC [24]	further results
CCCOC(=O)C(O)Cn1cnc2c(N)ncnc21 (stereo not given)	7 µg/mL (≈ 26.4 µM)	3 µg/mL (≈ 11.3 µM)	> 400 µg/mL	> 100 µg/mL	1 µg/mL (≈ 3.77 µM)	10 µg/mL (≈ 37.7 µM)	> 400 µg/mL	100 µg/mL (≈ 377 µM)	200 µg/mL (≈ 754 µM)	100 µg/mL (≈ 377 µM)	100 µg/mL	> 400 µg/mL	150 µg/mL (≈ 565 µM)	2 µg/mL (≈ 7.54 µM)	300 µg/mL (≈ 1130 µM)	> 400 µg/mL	50 µg/mL (≈ 188 µM)	3 µg/mL (≈ 11.3 µM)	> 200 µg/mL	> 400 µg/mL	MIC [6]: > 400 µg/mL; MIC [18]: 200 µg/mL (≈ 754 µM); IC50 [19]: > 400 µg/mL; IC50 [22]: > 276 µg/mL; IC50 [25]: 168 µg/mL (≈ 633 µM)
Nc1ncnc2c1ncn2CC(O)C(=O)OCCO (stereo not given)	30 µg/mL (≈ 112 µM)	3 µg/mL (≈ 11.2 µM)	> 400 µg/mL	> 400 µg/mL	30 µg/mL (≈ 112 µM)	70 µg/mL (≈ 262 µM)	> 400 µg/mL	30 µg/mL (≈ 112 µM)	> 200 µg/mL	> 200 µg/mL	> 400 µg/mL	> 400 µg/mL	150 µg/mL (≈ 561 µM)	100 µg/mL (≈ 374 µM)	> 400 µg/mL	> 400 µg/mL	70 µg/mL (≈ 262 µM)	70 µg/mL (≈ 262 µM)	> 400 µg/mL	> 400 µg/mL	MIC [6]: > 400 µg/mL; MIC [18]: 200 µg/mL (≈ 748 µM); IC50 [19]: > 400 µg/mL; IC50 [22]: > 314 µg/mL; IC50 [25]: > 400 µg/mL
CCCCOC(=O)C(O)Cn1cnc2c(N)ncnc21 (stereo not given)	2 µg/mL (≈ 7.16 µM)	2 µg/mL (≈ 7.16 µM)	200 µg/mL	> 200 µg/mL	3 µg/mL (≈ 10.7 µM)	7 µg/mL (≈ 25.1 µM)	> 400 µg/mL	25 µg/mL (≈ 89.5 µM)	150 µg/mL (≈ 537 µM)	70 µg/mL (≈ 251 µM)	200 µg/mL	> 400 µg/mL	30 µg/mL (≈ 107 µM)	100 µg/mL (≈ 358 µM)	150 µg/mL (≈ 537 µM)	400 µg/mL	15 µg/mL (≈ 53.7 µM)	3 µg/mL (≈ 10.7 µM)	150 µg/mL (≈ 537 µM)	200 µg/mL (≈ 716 µM)	MIC [6]: 300 µg/mL (≈ 1070 µM); MIC [18]: 50 µg/mL (≈ 179 µM); IC50 [19]: > 381 µg/mL; IC50 [22]: > 253 µg/mL; IC50 [25]: 102 µg/mL (≈ 365 µM)
COC(=O)C(O)Cn1cnc2c(N)ncnc21 (stereo not given)		3 µg/mL (≈ 12.6 µM)	> 400 µg/mL	> 400 µg/mL	3 µg/mL (≈ 12.6 µM)	30 µg/mL (≈ 126 µM)	> 400 µg/mL	40 µg/mL (≈ 169 µM)	200 µg/mL (≈ 843 µM)	20 µg/mL (≈ 84.3 µM)	> 400 µg/mL	> 400 µg/mL	> 400 µg/mL	1 µg/mL (≈ 4.22 µM)	150 µg/mL (≈ 632 µM)	> 400 µg/mL	70 µg/mL (≈ 295 µM)	7 µg/mL (≈ 29.5 µM)	> 400 µg/mL	300 µg/mL (≈ 1260 µM)	MIC [26]: > 400 µg/mL; IC50 [19]: > 400 µg/mL; IC50 [22]: > 400 µg/mL; IC50 [25]: 350 µg/mL (≈ 1480 µM)
CC(C)CCOC(=O)C(O)Cn1cnc2c(N)ncnc21 (stereo not given)	1 µg/mL (≈ 3.41 µM)	1 µg/mL (≈ 3.41 µM)	400 µg/mL	> 400 µg/mL	3 µg/mL (≈ 10.2 µM)	2 µg/mL (≈ 6.82 µM)	> 400 µg/mL	12 µg/mL (≈ 40.9 µM)	30 µg/mL (≈ 102 µM)	> 200 µg/mL	400 µg/mL	> 400 µg/mL	15 µg/mL (≈ 51.1 µM)	100 µg/mL (≈ 341 µM)	70 µg/mL (≈ 239 µM)	400 µg/mL	3 µg/mL (≈ 10.2 µM)	10 µg/mL (≈ 34.1 µM)	200 µg/mL (≈ 682 µM)	200 µg/mL (≈ 682 µM)	MIC [6]: 200 µg/mL (≈ 682 µM); MIC [18]: 10 µg/mL (≈ 34.1 µM); IC50 [19]: 228 µg/mL (≈ 777 µM); IC50 [22]: 114 µg/mL (≈ 389 µM); IC50 [25]: 29 µg/mL (≈ 98.9 µM)
CC(C)COC(=O)C(O)Cn1cnc2c(N)ncnc21 (stereo not given)	1 µg/mL (≈ 3.58 µM)	1 µg/mL (≈ 3.58 µM)	> 400 µg/mL	> 400 µg/mL	1 µg/mL (≈ 3.58 µM)	5 µg/mL (≈ 17.9 µM)	> 400 µg/mL	40 µg/mL (≈ 143 µM)	150 µg/mL (≈ 537 µM)	20 µg/mL (≈ 71.6 µM)	> 400 µg/mL	> 400 µg/mL	30 µg/mL (≈ 107 µM)	30 µg/mL (≈ 107 µM)	100 µg/mL (≈ 358 µM)	> 400 µg/mL	10 µg/mL (≈ 35.8 µM)	3 µg/mL (≈ 10.7 µM)	> 400 µg/mL	300 µg/mL (≈ 1070 µM)	MIC [6]: 200 µg/mL (≈ 716 µM); MIC [18]: 20 µg/mL (≈ 71.6 µM); IC50 [19]: > 277 µg/mL; IC50 [22]: 242 µg/mL (≈ 866 µM); IC50 [25]: 34 µg/mL (≈ 122 µM)
CCCCCCCCOC(=O)C(O)Cn1cnc2c(N)ncnc21 (stereo not given)	0.5 µg/mL (≈ 1.49 µM)	2 µg/mL (≈ 5.96 µM)	200 µg/mL	> 100 µg/mL	7 µg/mL (≈ 20.9 µM)	7 µg/mL (≈ 20.9 µM)	> 100 µg/mL	70 µg/mL (≈ 209 µM)	7 µg/mL (≈ 20.9 µM)	15 µg/mL (≈ 44.7 µM)	100 µg/mL	> 100 µg/mL	100 µg/mL (≈ 298 µM)	30 µg/mL (≈ 89.4 µM)	> 100 µg/mL	100 µg/mL	1 µg/mL (≈ 2.98 µM)	7 µg/mL (≈ 20.9 µM)	30 µg/mL (≈ 89.4 µM)	100 µg/mL (≈ 298 µM)	MIC [6]: > 100 µg/mL; MIC [27]: 15 µg/mL (≈ 44.7 µM)
Nc1ncnc2c1ncn2C[C@H](O)CO [(S)-DHPA]	20 µg/mL (≈ 95.6 µM)	4 µg/mL (≈ 19.1 µM)	> 400 µg/mL	> 400 µg/mL	15 µg/mL (≈ 71.7 µM)	15 µg/mL (≈ 71.7 µM)	> 400 µg/mL	30 µg/mL (≈ 143 µM)	200 µg/mL (≈ 956 µM)	20 µg/mL (≈ 95.6 µM)	> 400 µg/mL	> 400 µg/mL	200 µg/mL (≈ 956 µM)	150 µg/mL (≈ 717 µM)	> 400 µg/mL	> 400 µg/mL	30 µg/mL (≈ 143 µM)	30 µg/mL (≈ 143 µM)	> 400 µg/mL	> 400 µg/mL	MIC [6]: > 400 µg/mL; MIC [18]: 50 µg/mL (≈ 239 µM); IC50 [19]: > 400 µg/mL; IC50 [22]: > 326 µg/mL; IC50 [25]: > 400 µg/mL
